The test system of data set [1] is Primary neuron. Put plainly: Neuroprotective activity in rat primary hippocampal neurons assessed as 100 uM NMDA and 30 uM glycine induced LDH release in media at 10 uM after 20 to 24 hrs by spectrophotometric analysis. Type of data set: functional, cell-based. Put shortly:
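Rat hippocampal neurons were cultured 7–10 days in vitro at 37 °C. They were challenged for 1 h in Mg2+-free medium with 100 µM NMDA plus 30 µM glycine, then returned to normal medium. LDH in the supernatant was read spectrophotometrically 20–24 h later and expressed relative to vehicle-treated cells. Triplicates from 6 independent experiments.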
(LDH leaks from cells whose membrane has failed.)

Data set [2] has as its target Glutamate NMDA receptor; Grin1/Grin2b (Rattus norvegicus, UniProt P35439+Q00960). Put plainly: Negative allosteric modulation of rat GluN1a/GluN2B receptor expressed in Xenopus laevis oocytes assessed as suppression of 100 uM glutamate and 30 uM glycine induced-current by voltage clamp recording method. Type of data set: cell-based. In short, it runs like this:
(§1)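 Rat GluN1-1a cRNA co-injected with GluN2A, 2B, 2C or 2D cRNA into Xenopus oocytes; expression 1–3 days at 16–19 °C. Two-electrode voltage clamp. Currents evoked by 100 µM glutamate plus 30 µM glycine, alone and then with rising inhibitor concentrations. […] 4–17 oocytes from ≥2 frogs.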

The target of data set [3] is T1, Glutamate NMDA receptor; Grin1/Grin2b (Rattus norvegicus) (UniProt P35439+Q00960). Put plainly: Noncompetitive negative allosteric modulation of rat GluN1a/GluN2B receptor expressed in Xenopus laevis oocytes assessed as suppression of 1000 uM glutamate and 30 uM glycine induced-current at 5 uM by voltage clamp recording method relative to control. Format: cell-based. Put shortly:
(§2)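 Oocytes expressing GluN1 with GluN2A, 2B, 2C or 2D, two-electrode voltage clamp. Inhibition by 5 µM compound of currents evoked by 100 µM glutamate plus 30 µM glycine, compared with inhibition when glutamate was raised to 1000 µM or glycine to 300 µM. Mean ±SEM from 4–6 oocytes.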

Data set [4] is described as follows: Solubility of compound in TEVC electrophysiological solution at 3.25 to 100 uM by nephelometric method. Format: physicochemical. Put shortly: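 Nephelometry measuring forward light scattering of each compound at 3.25–100 µM in TEVC recording solution. Maximum solubility taken as the intersection point of a linear segmental regression. Mean of n = 2 in quadruplicate.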

Data set [5] has as its target Glutamate NMDA receptor; Grin1/Grin2a (Rattus norvegicus, UniProt P35439+Q00959). As to the kind of experiment: Negative allosteric modulation of rat GluN1a/GluN2A receptor expressed in Xenopus laevis oocytes assessed as suppression of 100 uM glutamate and 30 uM glycine glycine induced-current by voltage clamp recording method. Type of data set: cell-based. In short, it runs like this:
as §1

For data set [6], the target named is T2, Ionotropic glutamate receptor NMDA 1/2D (Rattus norvegicus) (UniProt P35439+Q62645). As to the kind of experiment: Noncompetitive negative allosteric modulation of rat GluN1a/GluN2D receptor expressed in Xenopus laevis oocytes assessed as suppression of 100 uM glutamate and 300 uM glycine induced-current at 5 uM by voltage clamp recording method relative to control. Format: cell-based. Put shortly: as §2

The target of data set [7] is Glutamate NMDA receptor (Rattus norvegicus) (UniProt P35439+Q00959+Q00960+Q00961+Q62645+Q8VHN2+Q9R1M7). As to the kind of experiment: Negative allosteric modulation of NMDA receptor in rat cerebellar granule cells assessed as suppression of 100 uM glutamate and 30 uM glycine induced-current at 30 uM cotreated with 100 uM NMDA and 50 uM glycine by patch clamp recording method. Put shortly: (§3)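 Primary cerebellar granule cell cultures from P6–8 rats, whole-cell patch clamp at a holding potential of −70 mV. NMDA receptor currents evoked by 100 µM NMDA plus 30 µM glycine (50 µM glycine in the example trace), with the inhibitor co-applied at various concentrations. Steady-state inhibition averaged over n = 5 cells and fitted with the Hill equation.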
On the technique in general: In patch-clamp work, channel activity is measured electrically.

Data set [8] concerns the target T3, Glutamate NMDA receptor; Grin1/Grin2c (Rattus norvegicus) (UniProt P35439+Q00961). As to the kind of experiment: Negative allosteric modulation of rat GluN1a/GluN2C receptor expressed in Xenopus laevis oocytes assessed as suppression of 100 uM glutamate and 30 uM glycine induced-current at saturating compound level by voltage clamp recording method. Type of data set: cell-based. Put shortly: as §1

Data set [9] deals with T3, Glutamate NMDA receptor; Grin1/Grin2c (Rattus norvegicus). Put plainly: Noncompetitive negative allosteric modulation of rat GluN1a/GluN2C receptor expressed in Xenopus laevis oocytes assessed as suppression of 100 uM glutamate and 300 uM glycine induced-current at 5 uM by voltage clamp recording method relative to control. Type of data set: cell-based. Put shortly: as §2

For data set [10] the target is unchanged. Put plainly: Noncompetitive negative allosteric modulation of rat GluN1a/GluN2C receptor expressed in Xenopus laevis oocytes assessed as suppression of 1000 uM glutamate and 30 uM glycine induced-current at 5 uM by voltage clamp recording method relative to control. Format: cell-based. In short, it runs like this: as §2
For data set [11], the target named is Ionotropic glutamate receptor NMDA 1/2D (Rattus norvegicus, UniProt P35439+Q62645). As to the kind of experiment: Negative allosteric modulation of rat GluN1a/GluN2D receptor expressed in Xenopus laevis oocytes assessed as suppression of 100 uM glutamate and 30 uM glycine induced-current by voltage clamp recording method. Type of data set: cell-based. In short, it runs like this: as §1

Data set [12] relates to Primary neuron. Put plainly: Neuroprotective activity in rat primary hippocampal neurons assessed as 100 uM NMDA and 30 uM glycine induced LDH release in media at 30 uM after 20 to 24 hrs by spectrophotometric analysis. Type of data set: functional, cell-based. Put shortly: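 Primary rat hippocampal neurons kept 7–10 days in vitro at 37 °C. Challenged for 1 h with Mg2+-free medium containing 100 µM NMDA plus 30 µM glycine, with or without […], then returned to normal medium. LDH activity in the supernatant read spectrophotometrically 20–24 h later and expressed relative to vehicle-treated cells. Triplicates from 6 independent experiments.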

In data set [13] the target is T2, Ionotropic glutamate receptor NMDA 1/2D (Rattus norvegicus). Put plainly: Noncompetitive negative allosteric modulation of rat GluN1a/GluN2D receptor expressed in Xenopus laevis oocytes assessed as suppression of 1000 uM glutamate and 30 uM glycine induced-current at 5 uM by voltage clamp recording method relative to control. Format: cell-based. Put shortly: as §2

The target in data set [14] is T1, Glutamate NMDA receptor; Grin1/Grin2b (Rattus norvegicus). Put plainly: Noncompetitive negative allosteric modulation of rat GluN1a/GluN2B receptor expressed in Xenopus laevis oocytes assessed as suppression of 100 uM glutamate and 300 uM glycine induced-current at 5 uM by voltage clamp recording method relative to control. Type of data set: cell-based. In short, it runs like this: as §2

For data set [15], the target named is T3, Glutamate NMDA receptor; Grin1/Grin2c (Rattus norvegicus). Put plainly: Voltage-independent negative allosteric modulation of rat GluN1a/GluN2C receptor expressed in Xenopus laevis oocytes assessed as mean reverse potential of 100 uM glutamate and 30 uM glycine induced-current at -60 to +60 mV at 3 uM by voltage clamp recording method in absence of Mg2+ (Rvb=-13+/-0.6 mV). Type of data set: cell-based. In short, it runs like this:
(§4)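 GluN1/GluN2C receptors in Xenopus oocytes, two-electrode voltage clamp in Mg2+-free solution. Currents evoked by maximally effective glutamate plus glycine, without and with 3 µM inhibitor, recorded at membrane potentials from −60 to +60 mV. Reversal potential taken from the current–voltage relationship (3rd-order polynomial fit). n = 5 oocytes, mean ±SEM.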

Data set [16] deals with T4, Glutamate NMDA receptor; Grin1/Grin2a (Rattus norvegicus) (UniProt P35439+Q00959). Put plainly: Negative allosteric modulation of rat GluN1a/GluN2A receptor expressed in Xenopus laevis oocytes assessed as suppression of 100 uM glutamate and 30 uM glycine induced-current at saturating compound level by voltage clamp recording method. Type of data set: cell-based. Put shortly: as §1

The next data set concerns the target Glutamate NMDA receptor. Put plainly: Negative allosteric modulation of NMDA receptor in rat cerebellar granule cells assessed as suppression of 100 uM glutamate and 30 uM glycine induced-current cotreated with 100 uM NMDA and 50 uM glycine by patch clamp recording method. Put shortly:
as §3

For data set [17], the target named is Glutamate NMDA receptor; Grin1/Grin2c (Rattus norvegicus, UniProt P35439+Q00961). As to the kind of experiment: Negative allosteric modulation of rat GluN1a/GluN2C receptor expressed in Xenopus laevis oocytes assessed as suppression of 100 uM glutamate and 30 uM glycine induced-current by voltage clamp recording method. Format: cell-based. In short, it runs like this: as §1

Data set [18] addresses T1, Glutamate NMDA receptor; Grin1/Grin2b (Rattus norvegicus). As to the kind of experiment: Negative allosteric modulation of rat GluN1a/GluN2B receptor expressed in Xenopus laevis oocytes assessed as suppression of 100 uM glutamate and 30 uM glycine induced-current at saturating compound level by voltage clamp recording method. Format: cell-based. Put shortly: as §1
Data set [19] concerns the target T4, Glutamate NMDA receptor; Grin1/Grin2a (Rattus norvegicus). As to the kind of experiment: Noncompetitive negative allosteric modulation of rat GluN1a/GluN2A receptor expressed in Xenopus laevis oocytes assessed as suppression of 1000 uM glutamate and 30 uM glycine induced-current at 5 uM by voltage clamp recording method relative to control. Format: cell-based. In short, it runs like this: as §2

The target in data set [20] is T3, Glutamate NMDA receptor; Grin1/Grin2c (Rattus norvegicus). As to the kind of experiment: Negative allosteric modulation of rat GluN1a/GluN2C receptor expressed in Xenopus laevis oocytes assessed as suppression of 100 uM glutamate and 30 uM glycine induced-current at -60 to +60 mV at 3 uM by voltage clamp recording method in absence of Mg2+. Format: cell-based. Put shortly: as §4

In data set [21] the target is T2, Ionotropic glutamate receptor NMDA 1/2D (Rattus norvegicus). As to the kind of experiment: Negative allosteric modulation of rat GluN1a/GluN2D receptor expressed in Xenopus laevis oocytes assessed as suppression of 100 uM glutamate and 30 uM glycine induced-current at saturating compound level by voltage clamp recording method. Type of data set: cell-based. Put shortly:
as §1

The target in data set [22] is T4, Glutamate NMDA receptor; Grin1/Grin2a (Rattus norvegicus). Put plainly: Noncompetitive negative allosteric modulation of rat GluN1a/GluN2A receptor expressed in Xenopus laevis oocytes assessed as suppression of 100 uM glutamate and 300 uM glycine induced-current at 5 uM by voltage clamp recording method relative to control. Type of data set: cell-based. Put shortly: as §2

The next data set is filed under the species Rattus norvegicus. As to the kind of experiment: Selectivity ratio of IC50 for rat GluN1a/GluN2A receptor expressed in Xenopus laevis oocytes to IC50 for rat GluN1a/GluN2D receptor expressed in Xenopus laevis oocytes. Format: cell-based.

A word on the IC50: it is the concentration needed to halve the response being measured. A word on the inhibition: it is the drop in the measured response relative to a control, in per cent. By kinetic solubility is commonly meant the concentration staying in solution when a stock, usually in DMSO, is diluted into the medium.

Values after ≈ are worked out from the molar mass of the structure shown. Active and inactive are the calls of the source. The rule behind the calls is not given here.

`C[C@]12N[C@H](Cc3ccccc31)c1ccccc12`: the outcome in the data set with Primary neuron [1] was Active.
As for `CCOC(=O)c1c(NC(=O)CC2SC(N)=NC2=O)sc2c1CCC(C)C2` (racemic), the IC50 in data set [2] came to 2200 nM; in data set [5], 900 nM; in data set [11] it was 400 nM; on Glutamate NMDA receptor, 3400 nM; in data set [17], 700 nM. Further, the inhibition result in [3], in [6], in data set [7], in data set [9], in data set [10] and in [13] was “Active” each time. In addition, the inhibition entry in data set [14], in data set [19], in [20] and in [22] was “Active” throughout. This compound returned a kinetic solubility in [4] of 43 µM (≈ 17 µg/mL). The inhibition in data set [8] was 80%; in [16], 88%; in [18], 70%; in [21], 76%. For the same compound, the result in the data set with Primary neuron [12] was Active. In addition, the Activity in [15] was -11.9 mV.
Turning to `CCOC(=O)c1c(NC(=O)CC2SC(=N)NC2=O)sc2c1CCSC2` (racemic), the IC50 in data set [2] worked out at 12200 nM; in data set [5], 6200 nM; in data set [11], 800 nM; in [17], 800 nM. Further, the inhibition is 88% in [8], 82% in data set [16], 78% in data set [18] and 84% in data set [21]. Further, the Ratio IC50 in the data set filed under Rattus norvegicus was 7.

For the origin of these results see ChEMBL document CHEMBL3739344, “A novel class of negative allosteric modulators of NMDA receptor function” (Bioorg Med Chem Lett, 2015).
